Data on four compounds can be found in paper PMC8776895 (British journal of pharmacology, 2021).

Common to all, as to format: cell-based
One assay addresses m-CLR:m-RAMP1 (Mus musculus, UniProt Q9R1W5+Q9WTJ5). The assay is described as follows: cAMP production, agonist concentration-response, transfected Cos7 cells. To be noted: for EC50: SEM. On the technique in general: Cyclic AMP is a second messenger, typically raised through Gs and lowered through Gi signalling.
Assay [1] deals with T1, m-CLR:m-RAMP2 (Mus musculus, UniProt Q9R1W5+Q9WUP0, P10T). The assay is described as above. To be noted: for EC50: SEM.
The target in assay [2] is T2, m-CLR:m-RAMP3 (Mus musculus, UniProt Q9R1W5+Q9WUP1). Described as above. To be noted: SEM.
Assay [3] addresses T3, m-CTR:pcDNA (m-CTR alone) (Mus musculus, UniProt Q60755).
T3 sequence (Q60755 42-496 isoform Q60755-2 limits assumed): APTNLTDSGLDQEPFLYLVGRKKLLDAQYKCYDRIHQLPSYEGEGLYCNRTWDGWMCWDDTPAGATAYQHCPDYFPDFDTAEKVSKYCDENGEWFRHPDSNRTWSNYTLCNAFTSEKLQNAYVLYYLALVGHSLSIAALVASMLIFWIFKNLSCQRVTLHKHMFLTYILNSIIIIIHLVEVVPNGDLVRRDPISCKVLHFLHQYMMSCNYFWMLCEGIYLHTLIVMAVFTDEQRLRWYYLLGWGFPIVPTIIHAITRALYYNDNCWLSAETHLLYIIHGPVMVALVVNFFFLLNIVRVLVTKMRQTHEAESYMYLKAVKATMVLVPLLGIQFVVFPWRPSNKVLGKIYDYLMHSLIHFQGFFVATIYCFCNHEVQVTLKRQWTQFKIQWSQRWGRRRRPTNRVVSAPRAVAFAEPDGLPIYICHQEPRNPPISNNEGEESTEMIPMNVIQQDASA
The assay is described as above. To be noted: SEM.

Another assay concerns the target T4, m-CTR:m-RAMP1 (Mus musculus, UniProt Q60755+Q9WTJ5).
T4 sequence (Q60755 42-496 isoform Q60755-2 limits assumed): T3 sequence (Q60755 42-496 isoform Q60755-2 limits assumed)
T4 sequence (Q9WTJ5 27-148): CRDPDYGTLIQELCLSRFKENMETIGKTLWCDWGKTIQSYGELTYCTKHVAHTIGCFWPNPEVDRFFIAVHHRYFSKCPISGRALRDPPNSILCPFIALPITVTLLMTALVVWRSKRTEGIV
The assay is described as above. To be noted: for EC50: SEM.

For a further assay, the target named is T5, m-CTR:m-RAMP2 (Mus musculus, UniProt Q60755+Q9WUP0, P10T).
T5 sequence (Q60755 42-496 isoform Q60755-2): T3 sequence (Q60755 42-496 isoform Q60755-2 limits assumed)
T5 sequence (Q9WUP0 45-189): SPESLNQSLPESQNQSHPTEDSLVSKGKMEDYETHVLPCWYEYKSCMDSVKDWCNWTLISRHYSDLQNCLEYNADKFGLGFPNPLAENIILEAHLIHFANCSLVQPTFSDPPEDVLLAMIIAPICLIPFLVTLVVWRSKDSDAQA
Described as above. To be noted: SEM.

In another assay the target is T6, m-CTR:m-RAMP3 (Mus musculus, UniProt Q60755+Q9WUP1).
T6 sequence (Q60755 42-496 isoform Q60755-2 limits assumed): T3 sequence (Q60755 42-496 isoform Q60755-2 limits assumed)
T6 sequence (Q9WUP1 23-147): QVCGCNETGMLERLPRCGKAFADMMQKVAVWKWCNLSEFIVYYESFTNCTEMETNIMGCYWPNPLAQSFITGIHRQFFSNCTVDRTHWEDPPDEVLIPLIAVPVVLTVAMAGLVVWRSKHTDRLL
Described as above. To be noted: for EC50: SEM; for fold increase in potency relative to m-CTR alone: m-CTR:m-RAMP3 versus m-CTR:pcDNA.

The target of the next assay is m-CLR:pcDNA (Mus musculus, UniProt Q9R1W5). Kind of assay: cAMP production, agonist stimulation, Cos7 cells with m-CLR without RAMP. To be noted: concentrations as high as 10 μM. In outline: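 Mouse CLR was co-transfected 1:1 with empty pcDNA3.1(+) (no RAMP) into Cos-7 cells with polyethylenimine. Cells were seeded at 15,000–20,000/well, transfected 18–24 h later and used about 48 h after that. After 30 min in DMEM with 1 mM IBMX and 0.1% BSA, agonist peptides were applied for 15 min at 37 °C. Forskolin (100 µM final) served as positive control. cAMP was quantified by LANCE assay from a standard curve, in duplicate or triplicate.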

Assay [4] addresses T1, m-CLR:m-RAMP2. The assay is described as follows: Antagonism of agonist-stimulated cAMP production, transfected Cos7 cells.
In assay [5] the target is T2, m-CLR:m-RAMP3. The description is as above. To be noted: agonist m-AM, mean ± s.e.m., n = 5, SEM.

Positions of bridges follow the written chain, without caps; N, C: chain ends. Residues, ends and D or L forms follow the SMILES beside them. No end group written: not given here.

Sequence of m-CLR:m-RAMP1 (Q9R1W5 23-463, one chain of several): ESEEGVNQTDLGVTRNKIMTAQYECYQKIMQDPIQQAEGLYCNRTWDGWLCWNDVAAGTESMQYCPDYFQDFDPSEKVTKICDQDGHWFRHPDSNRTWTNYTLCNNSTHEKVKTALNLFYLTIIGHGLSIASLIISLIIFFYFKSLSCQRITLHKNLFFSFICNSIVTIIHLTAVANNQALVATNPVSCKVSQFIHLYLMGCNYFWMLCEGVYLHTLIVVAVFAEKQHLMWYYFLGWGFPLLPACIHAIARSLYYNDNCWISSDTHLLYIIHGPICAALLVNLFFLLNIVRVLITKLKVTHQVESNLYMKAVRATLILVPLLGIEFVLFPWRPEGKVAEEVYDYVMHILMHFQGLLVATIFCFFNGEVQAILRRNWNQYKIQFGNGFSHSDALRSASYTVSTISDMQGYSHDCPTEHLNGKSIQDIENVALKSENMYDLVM
T1 sequence (Q9R1W5 23-463, one chain of several): as above
T2 sequence (Q9R1W5 23-463, one chain of several): as above
Sequence of m-CLR:pcDNA (Q9R1W5 23-463): as the sequence (Q9R1W5 23-463, one chain of several) above

Broadly, the EC50 is the concentration giving half of the maximal effect. `CC(C)C[C@H](NC(=O)[C@H](CCCNC(=N)N)NC(=O)[C@H](Cc1c[nH]cn1)NC(=O)[C@H](CO)NC(=O)[C@H](CC(C)C)NC(=O)[C@H](CC(N)=O)NC(=O)[C@H](CCC(N)=O)NC(=O)[C@@H](NC(=O)[C@H](CCC(N)=O)NC(=O)[C@@H]1CSSC[C@H](NC(=O)CNC(=O)[C@@H](N)C(C)C)C(=O)N[C@@H](C(C)C)C(=O)N[C@@H](CC(C)C)C(=O)NCC(=O)N[C@@H]([C@@H](C)O)C(=O)N1)C(C)C)C(=O)N[C@@H](Cc1c[nH]c2ccccc12)C(=O)N[C@@H](CCC(N)=O)C(=O)N[C@@H](CC(C)C)C(=O)N[C@H](C(=O)N[C@@H](CCCNC(=N)N)C(=O)N1CCC[C@H]1C(=O)N[C@@H](C)C(=O)NCC(=O)N[C@@H](CCCNC(=N)N)C(=O)N[C@@H](CCCNC(=N)N)C(=O)N[C@@H](CC(=O)O)C(=O)N[C@@H](CO)C(=O)N[C@@H](C)C(=O)N1CCC[C@H]1C(=O)N[C@H](C(=O)N[C@@H](CC(=O)O)C(=O)N1CCC[C@H]1C(=O)N[C@@H](CO)C(=O)N[C@@H](CO)C(=O)N1CCC[C@H]1C(=O)N[C@@H](Cc1c[nH]cn1)C(=O)N[C@@H](CO)C(=O)N[C@@H](Cc1ccc(O)cc1)C(N)=O)C(C)C)C(C)C` [m-AM2_40] (H-VGCVLGTCQVQNLSHRLWQLVRPAGRRDSAPVDPSSPHSY-NH2; disulfide 3-8; N-terminus assumed): the EC50 on m-CLR:m-RAMP1 was 0.955 nM; on m-CLR:m-RAMP2 [1] it was 3.72 nM; at m-CLR:m-RAMP3 [2], 0.776 nM; in assay [3], 12.3 nM; on m-CTR:m-RAMP1 it was 3.02 nM; at m-CTR:m-RAMP2, 8.13 nM. In addition, the EC50 at m-CTR:m-RAMP3 is 1.66 nM. On m-CLR:m-RAMP1 (m-CLR:m-RAMP1, cAMP pEC50), the “fold less potent than m/r-αCGRP” value is “approximately 14 fold”.

“PHAQLLRVGCVLGTCQVQNLSHRLWQLVRPAGRRDSAPVDPSSPHSY-NH2 (disulfide 10-15) [m-AM2_47]”: the EC50 was 4.47 nM at m-CLR:m-RAMP1; 10.5 nM at m-CLR:m-RAMP2 [1]; 1.32 nM at m-CLR:m-RAMP3 [2]; 56.2 nM in assay [3]; 6.92 nM at m-CTR:m-RAMP1; 42.7 nM on m-CTR:m-RAMP2. Moreover, the EC50 at m-CTR:m-RAMP3 is 2.14 nM. The “fold less potent than m-AM” value at m-CLR:m-RAMP2 [1] (m-CLR:m-RAMP2, cAMP pEC50) is listed as “~ seven”. The “fold increase in potency relative to m-CTR alone” value on m-CTR:m-RAMP1 (m-CTR:m-RAMP1 versus m-CTR:pcDNA) is “eight”; on m-CTR:m-RAMP3 it was 26 fold.

“YRQSMNQGSRSNGCRFGTCTFQKLAHQIYQLTDKDKDGMAPRNKISPQGY-NH2 (disulfide 14-19) [m-AM]”: the EC50 at m-CLR:m-RAMP1 is 6.61 nM; at m-CLR:m-RAMP2 [1] it was 1.55 nM; at m-CLR:m-RAMP3 [2], 0.468 nM; in [3] it was 37.2 nM; on m-CTR:m-RAMP1, 27.5 nM; on m-CTR:m-RAMP2, 19.5 nM. This compound had an EC50 at m-CTR:m-RAMP3 of 3.55 nM. The “fold increase in potency relative to m-CTR alone” value at m-CTR:m-RAMP3 was determined as 11 fold. Also, on m-CLR:pcDNA, the “cAMP response to stimulation” value is recorded as “did not respond”.

One may read the pA2 as a measure of antagonist potency on a negative log scale. High values mean higher antagonist potency, low ones lower antagonist potency. “h-AM22-52: commonly used AM-receptor antagonist, purchased from Bachem”: the pA2 amounted to 5.71 ± 0.03 with m-CLR:m-RAMP2 [4] (agonist m-AM, m-CLR:m-RAMP2, mean ± s.e.m., n = 5, SEM) and 5.19 ± 0.21 with m-CLR:m-RAMP3 [5]. Further, the “fold more effective at m-CLR:m-RAMP2 over m-CLR:m-RAMP3” value with m-CLR:m-RAMP2 [4] (from pA2, agonist m-AM) is recorded as “three”.
